Experimental data reported in ChEMBL document CHEMBL4196085, “Structure-guided design of potent and permeable inhibitors of MERS coronavirus 3CL protease that utilize a piperidine moiety as a novel design element” (Eur J Med Chem, 2018).

Assays:
[1] = biological target: Replicase polyprotein 1ab (Feline coronavirus (strain FIPV WSU-79/1146) (FCoV), UniProt Q98VG9); assay: Inhibition of Feline infectious peritonitis virus 3CL protease using Dabcyl-KTSAVLQ/SGFRKME-Edans as substrate incubated for 30 mins followed by substrate addition measured after 1 hr by FRET assay
How it was run: (§1)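 Purified recombinant 3CLpro of FIPV, MERS-CoV or SARS-CoV was preincubated 30 min at 37 °C with serial compound dilutions or DMSO. Buffer: 20 mM HEPES pH 8, 200 mM NaCl, 0.4 mM EDTA, 60% glycerol, 6 mM DTT. Substrate was then added and fluorescence read 1 h later (ex 360/em 460 nm), minus no-protease background. IC50 came from variable-slope fits, at least two determinations.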

[2] = biological target: Replicase polyprotein 1ab (Middle East respiratory syndrome-related coronavirus (isolate UnitedKingdom/H123990006/2012) (Betacoronavirus England 1) (Humancoronavirus EMC), UniProt K9N7C7); assay: Inhibition of Middle East respiratory syndrome-related coronavirus 3CL protease using Dabcyl-KTSAVLQ/SGFRKME-Edans as substrate incubated for 30 mins followed by substrate addition measured after 1 hr by FRET assay; how it was run: as §1
[3] = biological target: Replicase polyprotein 1ab (Severe acute respiratory syndrome-related coronavirus, UniProt P0C6X7); assay: Inhibition of SARS coronavirus 3CL protease using Dabcyl-KTSAVLQ/SGFRKME-Edans as substrate incubated for 30 mins followed by substrate addition measured after 1 hr by FRET assay; how it was run: as §1
[4] = Cytotoxicity against African green monkey Vero81 cells assessed as reduction in cell viability after 72 hrs by CytoTox 96 nonradioactive cytotoxicity assay; format: cell-based; details: chlorocebus sabaeus
How it was run: (§2)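 Confluent Vero81, CRFK or CCL9.1 cells were exposed to compound at 1–100 μM for 72 h. Cytotoxicity was read with the CytoTox 96 nonradioactive kit. CC50 was taken as the dose giving 50% cell death, averaged over at least two determinations.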

[5] = system: Middle East respiratory syndrome-related coronavirus; assay: Antiviral activity against Middle East respiratory syndrome-related coronavirus infected in African green monkey Vero81 cells assessed as reduction in viral titer after 48 hrs; format: functional, organism-based
[6] = Cytotoxicity against mouse CCL-9.1 assessed as reduction in cell viability after 72 hrs by CytoTox 96 nonradioactive cytotoxicity assay; details: CCL-9.1 cells; how it was run: as §2
[7] = Cytotoxicity against cat CRFK cells assessed as reduction in cell viability after 72 hrs by CytoTox 96 nonradioactive cytotoxicity assay; format: cell-based, Felis catus; how it was run: as §2
[8] = system: Feline infectious peritonitis virus; assay: Antiviral activity against Feline infectious peritonitis virus infected in […] cells assessed as reduction in viral titer after 48 hrs; format: functional, organism-based; details: Alphacoronavirus 1, 48 h
[9] = Selectivity index, ratio of CC50 for African green monkey Vero81 cells to IC50 for Middle East respiratory syndrome-related coronavirus; format: toxicity; details: read-out: Ratio CC50/IC50

Replicase polyprotein 1ab (Feline coronavirus (strain FIPV WSU-79/1146) (FCoV), UniProt Q98VG9), sequence (Q98VG9 2904-3205 limits assumed): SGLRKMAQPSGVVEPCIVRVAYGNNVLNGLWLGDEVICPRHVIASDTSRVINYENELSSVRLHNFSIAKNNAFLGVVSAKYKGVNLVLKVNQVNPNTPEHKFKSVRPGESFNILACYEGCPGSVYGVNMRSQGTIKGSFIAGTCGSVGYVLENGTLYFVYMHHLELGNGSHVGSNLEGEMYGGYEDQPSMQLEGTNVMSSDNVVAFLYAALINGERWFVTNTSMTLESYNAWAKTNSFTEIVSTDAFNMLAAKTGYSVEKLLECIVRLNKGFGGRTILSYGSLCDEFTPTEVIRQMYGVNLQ
Replicase polyprotein 1ab (Middle East respiratory syndrome-related coronavirus (isolate UnitedKingdom/H123990006/2012) (Betacoronavirus England 1) (Humancoronavirus EMC), UniProt K9N7C7), sequence (K9N7C7 3248-3553 limits assumed): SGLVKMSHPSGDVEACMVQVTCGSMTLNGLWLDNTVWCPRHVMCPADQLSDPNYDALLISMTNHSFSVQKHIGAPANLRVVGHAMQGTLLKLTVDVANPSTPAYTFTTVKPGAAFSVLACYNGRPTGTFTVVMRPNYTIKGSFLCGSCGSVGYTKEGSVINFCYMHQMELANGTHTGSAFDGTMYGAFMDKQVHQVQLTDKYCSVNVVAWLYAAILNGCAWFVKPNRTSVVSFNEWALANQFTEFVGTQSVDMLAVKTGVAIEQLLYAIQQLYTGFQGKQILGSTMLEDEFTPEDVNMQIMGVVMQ

SMILES	IC50 [1]	IC50 [2]	IC50 [3]	CC50 at 72 h [4]	EC50 [5]	CC50 at 72 h [6]	CC50 at 72 h [7]	EC50 [8]	selectivity ratio [9]
CC(C)C[C@H](NC(=O)OC1(Cc2ccccc2)CCN(C(=O)OC(C)(C)C)CC1)C(=O)N[C@H](C=O)C[C@@H]1CCNC1=O	1600 nM	800 nM	5.2 µM						
CC(C)C[C@H](NC(=O)OC1(Cc2ccccc2)CCN(C(=O)OC(C)(C)C)CC1)C(=O)N[C@@H](C[C@@H]1CCNC1=O)C(O)S(=O)(=O)O (some centres not stated)	2100 nM	700 nM	6.3 µM	> 100 µM	800 nM	> 100 µM	> 100 µM	100 nM	
CCOC(=O)N1CCC(OC(=O)N[C@@H](CC(C)C)C(=O)N[C@@H](C[C@@H]2CCNC2=O)C(O)S(=O)(=O)O)CC1 (some centres not stated)	1100 nM	500 nM	8.8 µM						
CC(C)C[C@H](NC(=O)OC1CCN(C(=O)OC(C)(C)C)CC1)C(=O)N[C@@H](C[C@@H]1CCNC1=O)C(O)S(=O)(=O)O (some centres not stated)	2400 nM	400 nM	5.1 µM	> 100 µM	500 nM	> 100 µM	> 100 µM	1500 nM	> 250
CC(C)C[C@H](NC(=O)OC1(Cc2ccccc2)CCN(S(C)(=O)=O)CC1)C(=O)N[C@@H](C[C@@H]1CCNC1=O)C(O)S(=O)(=O)O (some centres not stated)	1100 nM	900 nM	4.3 µM						
CC(C)C[C@H](NC(=O)OC1CCN(S(C)(=O)=O)CC1)C(=O)N[C@H](C=O)C[C@@H]1CCNC1=O	3500 nM	700 nM	28.8 µM						
CCC1(OC(=O)N[C@@H](CC(C)C)C(=O)N[C@H](C=O)C[C@@H]2CCNC2=O)CCN(C(=O)OC(C)(C)C)CC1	5500 nM	6100 nM	5.5 µM						
CC(C)C[C@H](NC(=O)OC1CCN(S(C)(=O)=O)CC1)C(=O)N[C@@H](C[C@@H]1CCNC1=O)C(O)S(=O)(=O)O (some centres not stated)	2300 nM	600 nM	42.1 µM						
CC(C)C[C@H](NC(=O)OC1CCN(C(=O)OC(C)(C)C)CC1)C(=O)N[C@H](C=O)C[C@@H]1CCNC1=O	800 nM	600 nM	2.1 µM						
CC(C)C[C@H](NC(=O)OC1(Cc2ccccc2)CCN(S(C)(=O)=O)CC1)C(=O)N[C@H](C=O)C[C@@H]1CCNC1=O	800 nM	700 nM	3.9 µM						
CCC1(OC(=O)N[C@@H](CC(C)C)C(=O)N[C@@H](C[C@@H]2CCNC2=O)C(O)S(=O)(=O)O)CCN(C(=O)OC(C)(C)C)CC1 (some centres not stated)	6700 nM	7500 nM	4.1 µM						
CCOC(=O)N1CCC(OC(=O)N[C@@H](CC(C)C)C(=O)N[C@H](C=O)C[C@@H]2CCNC2=O)CC1	1300 nM	600 nM	3.2 µM						
